Reference: ChEMBL document CHEMBL1151742, “Design, synthesis, and characterization of high-affinity, systemically-active galanin analogues with potent anticonvulsant activities” (J Med Chem, 2008)
Active and inactive are the calls of the source. The rule behind the calls is not given here.

What was measured:
Galanin receptor type 2 [1] = target: T1, Galanin receptor type 2 (Homo sapiens, UniProt O43603); test: Binding affinity to human GalR2
T1 sequence (O43603 whole entry): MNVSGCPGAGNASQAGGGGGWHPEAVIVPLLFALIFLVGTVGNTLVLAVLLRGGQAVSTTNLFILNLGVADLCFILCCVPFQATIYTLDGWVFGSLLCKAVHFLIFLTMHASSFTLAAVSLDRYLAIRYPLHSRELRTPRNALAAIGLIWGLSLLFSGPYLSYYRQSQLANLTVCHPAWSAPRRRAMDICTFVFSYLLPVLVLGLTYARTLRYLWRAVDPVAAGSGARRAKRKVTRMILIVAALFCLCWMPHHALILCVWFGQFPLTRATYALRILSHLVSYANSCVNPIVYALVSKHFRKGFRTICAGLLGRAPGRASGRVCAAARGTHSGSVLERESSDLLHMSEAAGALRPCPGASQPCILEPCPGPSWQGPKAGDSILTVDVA

Galanin receptor type 3 = target: T2, Galanin receptor type 3 (Homo sapiens, UniProt O60755); test: Binding affinity to human GalR3
T2 sequence (O60755 whole entry): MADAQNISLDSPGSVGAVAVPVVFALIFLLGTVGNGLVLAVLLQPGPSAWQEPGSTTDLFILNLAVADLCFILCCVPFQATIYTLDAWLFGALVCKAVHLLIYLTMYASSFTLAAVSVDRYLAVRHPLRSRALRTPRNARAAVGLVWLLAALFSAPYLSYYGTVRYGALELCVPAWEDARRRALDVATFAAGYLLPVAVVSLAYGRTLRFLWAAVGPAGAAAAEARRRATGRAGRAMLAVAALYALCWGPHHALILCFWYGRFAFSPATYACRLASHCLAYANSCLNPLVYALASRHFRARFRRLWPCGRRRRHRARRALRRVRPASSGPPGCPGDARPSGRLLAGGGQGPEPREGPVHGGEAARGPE

Mus musculus [2] = test: Anticonvulsant activity in CF1 mouse assessed as inhibition of 6 Hz corneal stimulation-induced limbic seizures at 4 mg/kg, ip administered 60 mins before 6 Hz corneal stimulation; format: functional, organism-based; set-up: dose 4 mg/kg; details: Limbic system
How it was run: (§1)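 Each analogue given ip at 4 mg/kg to five groups of CF-1 mice (n = 4 per group), one group per time point. Seizure challenge was 6 Hz corneal stimulation (32 mA for 3 s, corneal electrodes) at 15, 30, 60, 120 or 240 min after dosing. A mouse without a limbic seizure (jaw chomping, vibrissae twitching, forelimb clonus, Straub tail) was counted as protected.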

Galanin receptor type 2 [3] = target: T1, Galanin receptor type 2; test: Displacement of europium-labeled galanin from human GalR2 expressed in CHO-K1 cells; format: cell-based
Mus musculus [4] = test: Anticonvulsant activity in CF1 mouse assessed as inhibition of 6 Hz corneal stimulation-induced limbic seizures at 4 mg/kg, ip administered 15 mins before 6 Hz corneal stimulation; format: functional, organism-based; set-up: dose 4 mg/kg; details: Limbic system; how it was run: as §1
[5] = Partition coefficient, log D at pH 7.4 by shake-flask method; format: physicochemical; details: octanol/water
How it was run: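 Shake-flask partitioning between water-saturated n-octanol and PBS pH 7.4. Peptide (0.4 mg) was reconstituted in 1 mL PBS, or in octanol if poorly water-soluble. Octanol peptide was taken as total minus aqueous, and logD = log([octanol]/[aqueous]). Four independent preparations per analogue.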

[6] = Metabolic stability in rat serum assessed as half life at pH 7.5; format: ADME, cell-free
How it was run: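 Peptide (final 20 µM) was incubated in 25% rat serum with 0.1 M Tris-HCl pH 7.5 at 37 °C, serum pre-warmed 10 min. Aliquots taken up to 8 h were quenched with 15% TCA in 40% isopropanol, held 15 min at -20 °C and centrifuged. Intact peptide was measured by reversed-phase HPLC peak area, and half-life was calculated from the disappearance.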

Mus musculus [7] = test: Anticonvulsant activity in CF1 mouse assessed as inhibition of 6 Hz corneal stimulation-induced limbic seizures at 4 mg/kg, ip administered 30 mins before 6 Hz corneal stimulation; format: functional, organism-based; set-up: dose 4 mg/kg; details: Limbic system; how it was run: as §1
Mus musculus [8] = test: Anticonvulsant activity in CF1 mouse assessed as inhibition of 6 Hz corneal stimulation-induced limbic seizures at 4 mg/kg, ip administered 240 mins before 6 Hz corneal stimulation; format: functional, organism-based; set-up: dose 4 mg/kg; details: Limbic system; how it was run: as §1
Mus musculus [9] = test: Anticonvulsant activity in CF1 mouse assessed as inhibition of 6 Hz corneal stimulation-induced limbic seizures at 4 mg/kg, ip administered 120 mins before 6 Hz corneal stimulation; format: functional, organism-based; set-up: dose 4 mg/kg; details: Limbic system; how it was run: as §1
Galanin receptor type 1 = target: T3, Galanin receptor type 1 (Homo sapiens, UniProt P47211); test: Displacement of europium-labeled galanin from human GalR1 expressed in HEK293 EBNA cells; format: cell-based
T3 sequence (P47211 whole entry): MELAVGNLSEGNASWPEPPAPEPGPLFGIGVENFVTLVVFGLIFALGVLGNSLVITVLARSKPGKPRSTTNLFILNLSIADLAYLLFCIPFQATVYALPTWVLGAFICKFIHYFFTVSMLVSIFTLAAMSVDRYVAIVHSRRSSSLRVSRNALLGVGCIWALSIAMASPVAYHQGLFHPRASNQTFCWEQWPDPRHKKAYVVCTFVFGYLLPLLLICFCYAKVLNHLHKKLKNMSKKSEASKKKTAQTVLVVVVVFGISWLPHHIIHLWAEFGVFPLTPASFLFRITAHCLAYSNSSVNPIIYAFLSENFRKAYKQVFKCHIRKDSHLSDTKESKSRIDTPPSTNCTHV

Mus musculus [10] = test: Anticonvulsant activity in ip dosed CF1 mouse assessed as inhibition of 6 Hz corneal stimulation-induced limbic seizures; format: functional; details: CF1, Limbic system
[11] = Toxicity in CF1 mouse assessed as motor function by rotarod test; format: organism-based; details: in vivo
Mus musculus [12] = test: Anticonvulsant activity in intracerebroventricularly dosed pharmacoresistant epilepsy CF1 mouse model; format: functional
How it was run: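 Intracerebroventricular injection in mice, followed by the 6 Hz seizure model (32 mA). ED50 was determined in nmole with 95% CI.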

Molecule | Kd (Galanin receptor type 2 [1]) [nM] | Kd (Galanin receptor type 3) [nM] | Activity (Mus musculus [2]) | Ki (Galanin receptor type 2 [3]) [nM] | Activity (Mus musculus [4]) | logD [5] | half-life [6] [h] | Activity (Mus musculus [7]) | Activity (Mus musculus [8]) | Activity (Mus musculus [9]) | Ki (Galanin receptor type 1) [nM] | ED50 (Mus musculus [10]) [mg/kg] | TD50 [11] [mg/kg] | ED50 (Mus musculus [12]) [nmol]
H-GWTLNSAGYLLGPHAVGNHRSFSDKNGLT-OH | 2.3 | 69 | – | – | – | – | – | – | – | – | – | – | – | –
CCCCCCCCCCCCCCCC(=O)NCCCC[C@H](NC(=O)[C@H](C)NC(=O)[C@H](Cc1cnc[nH]1)NC(=O)[C@@H]1CCCN1C(=O)CNC(=O)[C@H](CC(C)C)NC(=O)[C@H](CC(C)C)NC(=O)[C@H](Cc1ccc(O)cc1)NC(=O)CNC(=O)[C@H](C)NC(=O)[C@H](CO)NC(=O)[C@H](CC(N)=O)NC(=O)[C@H](CC(C)C)NC(=O)[C@@H](NC(=O)[C@H](Cc1c[nH]c2ccccc12)NC(=O)CNC)[C@@H](C)O)C(N)=O | – | – | inactive | 160 | inactive | 1.55 | > 10 | inactive | inactive | inactive | – | – | – | –
CCCCCCCCCCCCCCCC(=O)NCCCC[C@H](NC(=O)[C@H](CCCCN)NC(=O)[C@H](CCCCN)NC(=O)[C@H](CC(C)C)NC(=O)[C@H](CC(C)C)NC(=O)[C@H](Cc1ccc(O)cc1)NC(=O)CNC(=O)[C@H](C)NC(=O)[C@H](CO)NC(=O)[C@H](CC(N)=O)NC(=O)[C@H](CC(C)C)NC(=O)[C@@H](NC(=O)[C@H](Cc1c[nH]c2ccccc12)NC(=O)CNC)[C@@H](C)O)C(=O)N[C@@H](CCCCN)C(N)=O | – | – | Active | 1320 | – | – | > 10 | Active | inactive | – | 306 | – | – | –
CC(C)C[C@H](NC(=O)[C@H](CC(C)C)NC(=O)[C@H](Cc1ccc(O)cc1)NC(=O)CNC(=O)[C@H](C)NC(=O)[C@H](CO)NC(=O)[C@H](CC(N)=O)NC(=O)[C@H](CC(C)C)NC(=O)[C@@H](NC(=O)[C@H](Cc1c[nH]c2ccccc12)NC(=O)CN)[C@@H](C)O)C(=O)NCC(=O)N1CCC[C@H]1C(=O)N1CCC[C@H]1C(=O)N1CCC[C@H]1C(=O)NCC(=O)N[C@@H](Cc1ccccc1)C(=O)N[C@@H](CO)C(=O)N1CCC[C@H]1C(=O)N[C@@H](Cc1ccccc1)C(=O)N[C@@H](CCCN=C(N)N)C(N)=O | 2 | 15 | – | – | – | – | – | – | – | – | – | – | – | –
CCCCCCCCCCCCCCCC(=O)NCCCC[C@H](NC(=O)[C@H](CCCCN)NC(=O)[C@H](CCCCN)NC(=O)[C@@H]1CCCN1C(=O)CNC(=O)[C@H](CC(C)C)NC(=O)[C@H](CC(C)C)NC(=O)[C@H](Cc1ccc(O)cc1)NC(=O)CNC(=O)[C@H](C)NC(=O)[C@H](CO)NC(=O)[C@H](CC(N)=O)NC(=O)[C@H](CC(C)C)NC(=O)[C@@H](NC(=O)[C@H](Cc1c[nH]c2ccccc12)NC(=O)CNC)[C@@H](C)O)C(=O)N[C@@H](CCCCN)C(N)=O | – | – | Active | 51.5 | – | 1.26 | 9.4 | Active | inactive | Active | – | 0.8 | 21 | –
CCCCCCCCCCCCCCCC(=O)NCCCC[C@H](NC(=O)[C@@H]1CCCN1C(=O)CNC(=O)[C@H](CC(C)C)NC(=O)[C@H](CC(C)C)NC(=O)[C@H](Cc1ccc(O)cc1)NC(=O)CNC(=O)[C@H](C)NC(=O)[C@H](CO)NC(=O)[C@H](CC(N)=O)NC(=O)[C@H](CC(C)C)NC(=O)[C@@H](NC(=O)[C@H](Cc1c[nH]c2ccccc12)NC(=O)CNC)[C@@H](C)O)C(=O)N[C@@H](CCCCN)C(=O)N[C@@H](CCCCN)C(=O)N[C@@H](CCCCN)C(N)=O | – | – | – | 108 | inactive | – | > 10 | – | – | inactive | 25.5 | – | – | –
CC(C)C[C@H](NC(=O)[C@H](CC(C)C)NC(=O)[C@H](Cc1ccc(O)cc1)NC(=O)CNC(=O)[C@H](C)NC(=O)[C@H](CO)NC(=O)[C@H](CC(N)=O)NC(=O)[C@H](CC(C)C)NC(=O)[C@@H](NC(=O)[C@H](Cc1c[nH]c2ccccc12)NC(=O)CN)[C@@H](C)O)C(=O)NCC(=O)N1CCC[C@H]1C(=O)N[C@@H](Cc1cnc[nH]1)C(=O)N[C@@H](C)C(=O)N[C@H](C(N)=O)C(C)C | – | – | inactive | – | inactive | 0.66 | 0.13 | inactive | inactive | inactive | – | – | – | 1.7
CNCC(=O)N[C@@H](Cc1c[nH]c2ccccc12)C(=O)N[C@H](C(=O)N[C@@H](CC(C)C)C(=O)N[C@@H](CC(N)=O)C(=O)N[C@@H](CO)C(=O)N[C@@H](C)C(=O)NCC(=O)N[C@@H](Cc1ccc(O)cc1)C(=O)N[C@@H](CC(C)C)C(=O)N[C@@H](CC(C)C)C(=O)NCC(=O)N1CCC[C@H]1C(=O)N[C@@H](CCCCN)C(=O)N[C@@H](CCCCN)C(=O)N[C@@H](CCCCN)C(=O)N[C@@H](CCCCN)C(N)=O)[C@@H](C)O | – | – | – | 24 | inactive | 0.4 | 4.6 | – | inactive | inactive | 0.4 | – | – | –
CSCC[C@H](NC(=O)[C@H](CC(C)C)NC(=O)CNC(=O)[C@H](Cc1ccccc1)NC(=O)[C@H](Cc1ccccc1)NC(=O)[C@H](CCC(N)=O)NC(=O)[C@H](CCC(N)=O)NC(=O)[C@@H]1CCCN1C(=O)CNC(=O)[C@H](CC(C)C)NC(=O)[C@H](CC(C)C)NC(=O)[C@H](Cc1ccc(O)cc1)NC(=O)CNC(=O)[C@H](C)NC(=O)[C@H](CO)NC(=O)[C@H](CC(N)=O)NC(=O)[C@H](CC(C)C)NC(=O)[C@@H](NC(=O)[C@H](Cc1c[nH]c2ccccc12)NC(=O)CN)[C@@H](C)O)C(N)=O [GALANTIDE] | 1 | 40 | – | – | – | – | – | – | – | – | – | – | – | –
